# Data reported in ChEMBL document CHEMBL4765360, “Design, synthesis and biological evaluation of novel potent STAT3 inhibitors based on BBI608 for cancer therapy” (Eur J Med Chem, 2020).
# Calls of active or inactive are those of the source. The rule behind the calls is not given here.
# What was measured:
# MDA-MB-231 [1] = assay: Induction of apoptosis in human MDA-MB-231 cells incubated for 24 hrs by annexin V-FITC and PI staining based flow cytometry analysis; type: functional, cell-based; conditions: dose 1-4 µM
# MDA-MB-231 [2] = assay: Induction of apoptosis in human MDA-MB-231 cells assessed as necrotic cells at 1 uM incubated for 24 hrs by annexin V-FITC and PI staining based flow cytometry analysis (reference value: 0.23 %); type: functional
# [3] = Toxicity in BALB/c mouse xenografted with human MDA-MB-231 cells assessed as effect on body weight loss at 5 to 10 mg/kg, ip administered once daily for 21 days and measured for 21 days; type: organism-based; conditions: in vivo, 504 h, dose 5-10 mg/kg/day, time 21 day
# How it was run: (§1)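 Female BALB/c nude mice, 5 weeks old (16–18 g), were given 5×10^6 MDA-MB-231 cells subcutaneously. At ~50 mm³, mice were randomized to three groups (n=6): vehicle, 5 or 10 mg/kg i.p. daily for 21 days. Tumor volume (length×width²/2) was measured every 3 days and body weight recorded. Tumors were excised and weighed at the end. TGI derived versus control; mean ± SEM.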
# MDA-MB-231 [4] = assay: Induction of cell cycle arrest in human MDA-MB-231 cells assessed as S phase accumulation at 2 uM incubated for 24 hrs by PI staining based flow cytometry analysis (reference value: 26.21 %); type: functional
# [5] = target: T1, Signal transducer and activator of transcription 3 (Homo sapiens, UniProt P40763); assay: Displacement of 5-FAM-GpYLPQTV-NH2 from His-tagged STAT3 (unknown origin) (127 to 722 residues) incubated for 30 mins followed by fluorescent peptide probe addition and measured after 1 hr by fluorescence polarization based competition binding assay
# MDA-MB-231 [6] = assay: Antiproliferative activity against human MDA-MB-231 cells overexpressing STAT3 assessed as reduction in cell growth incubated for 48 hrs by CCK-8 assay; type: functional, cell-based; conditions: MDA-MB-231, 48 h
# How it was run: (§2)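 Cells seeded at 5000-7000/well and allowed to settle for 8 h at 37 °C, 5% CO2. Graded compound concentrations were then added in triplicate (DMSO <0.1%) for 48 h. Medium was replaced with 10% CCK-8 for 4 h (MDA-MB-231, MDA-MB-468) or 1 h (HepG2), and A450 was read. IC50 is mean ± SD of at least three independent experiments. HepG2 was grown in high-glucose DMEM with 10% FBS.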
# MDA-MB-231 [7] = assay: Induction of cell cycle arrest in human MDA-MB-231 cells assessed as G0/G1 phase accumulation at 1 uM incubated for 24 hrs by PI staining based flow cytometry analysis (reference value: 57.99 %); type: functional
# MDA-MB-231 [8] = assay: Induction of cell cycle arrest in human MDA-MB-231 cells assessed as G2/M phase accumulation at 2 uM incubated for 24 hrs by PI staining based flow cytometry analysis (reference value: 15.80 %); type: functional
# MDA-MB-231 [9] = assay: Induction of apoptosis in human MDA-MB-231 cells assessed as early apoptotic cells at 1 uM incubated for 24 hrs by annexin V-FITC and PI staining based flow cytometry analysis (reference value: 2.69 %); type: functional
# MDA-MB-231 [10] = assay: Induction of apoptosis in human MDA-MB-231 cells assessed as viable cells at 1 uM incubated for 24 hrs by annexin V-FITC and PI staining based flow cytometry analysis (reference value: 93.37 %); type: functional; conditions: read-out: Activity
# MDA-MB-231 [11] = assay: Effect on STAT1 expression in human MDA-MB-231 cells at 0.75 to 3 uM incubated for 24 hrs by Western blot analysis; type: functional, cell-based; conditions: dose 0.75-3 µM
# How it was run: (§3)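 MDA-MB-231 cells treated with a range of concentrations for 24 h. RIPA lysates with PMSF, 40 µg protein/lane, on 10% SDS-PAGE, then PVDF. Blocked in 5% milk/TBST for 2 h. Primary antibodies to STAT3, p-STAT3(Y705), STAT1, p-STAT1(Y701), c-Myc and Cyclin D1 overnight at 4 °C; GAPDH as loading control. HRP secondary for 1 h; ECL detection.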
# MDA-MB-231 [12] = assay: Induction of cell cycle arrest in human MDA-MB-231 cells assessed as G0/G1 phase accumulation at 4 uM incubated for 24 hrs by PI staining based flow cytometry analysis (reference value: 57.99 %); type: functional
# [13] = target: T1, Signal transducer and activator of transcription 3; assay: Inhibition of STAT3 in human MDA-MB-231 cells assessed as reduction in STAT3 Y705 phosphorylation incubated for 24 hrs by Western blot analysis; type: cell-based; conditions: dose 0.75-3 µM; how it was run: as §3
# MDA-MB-231 [14] = assay: Induction of apoptosis in human MDA-MB-231 cells assessed as late apoptotic cells at 1 uM incubated for 24 hrs by annexin V-FITC and PI staining based flow cytometry analysis (reference value: 3.72 %); type: functional
# [15] = target: T1, Signal transducer and activator of transcription 3; assay: Inhibition of STAT3 in human MDA-MB-231 cells assessed as reduction in Cyclin D1 expression incubated for 24 hrs by Western blot analysis; type: cell-based; conditions: dose 0.75-3 µM; how it was run: as §3
# MDA-MB-231 [16] = assay: Antitumor activity against human MDA-MB-231 cells xenografted in BALB/c mouse assessed reduction in tumor weight at 10 mg/kg, ip administered once daily for 21 days and measured on day 21 relative to control; type: functional; design: scale not given: the % may be the effect or the level left; conditions: dose 10 mg/kg/day; time 21 day; how it was run: as §1
# MDA-MB-231 [17] = assay: Effect on STAT3 expression in human MDA-MB-231 cells at 0.75 to 3 uM incubated for 24 hrs by Western blot analysis; type: functional, cell-based; conditions: dose 0.75-3 µM; how it was run: as §3
# MDA-MB-231 [18] = assay: Induction of apoptosis in human MDA-MB-231 cells assessed as viable cells at 4 uM incubated for 24 hrs by annexin V-FITC and PI staining based flow cytometry analysis (reference value: 93.37 %); type: functional; conditions: read-out: Activity
# MDA-MB-231 [19] = assay: Induction of cell cycle arrest in human MDA-MB-231 cells assessed as G2/M phase accumulation at 4 uM incubated for 24 hrs by PI staining based flow cytometry analysis (reference value: 15.80 %); type: functional
# MDA-MB-231 [20] = assay: Induction of apoptosis in human MDA-MB-231 cells assessed as late apoptotic cells at 4 uM incubated for 24 hrs by annexin V-FITC and PI staining based flow cytometry analysis (reference value: 3.72 %); type: functional
# MDA-MB-231 [21] = assay: Induction of apoptosis in human MDA-MB-231 cells assessed as viable cells at 2 uM incubated for 24 hrs by annexin V-FITC and PI staining based flow cytometry analysis (reference value: 93.37 %); type: functional; conditions: read-out: Activity
# HepG2 = assay: Antiproliferative activity against human HepG2 cells overexpressed STAT3 assessed as reduction in cell growth incubated for 48 hrs by CCK-8 assay; type: functional, cell-based; conditions: HepG2, 48 h; how it was run: as §2
# MDA-MB-231 [22] = assay: Induction of cell cycle arrest in human MDA-MB-231 cells assessed as increase in S phase accumulation incubated for 24 hrs by PI staining based flow cytometry analysis; type: functional; conditions: dose 1-4 µM
# MDA-MB-468 = assay: Antiproliferative activity against human MDA-MB-468 cells overexpressing STAT3 assessed as reduction in cell growth incubated for 48 hrs by CCK-8 assay; type: functional, cell-based; conditions: MDA-MB-468, 48 h; how it was run: as §2
# MDA-MB-231 [23] = assay: Induction of apoptosis in human MDA-MB-231 cells assessed as early apoptotic cells at 4 uM incubated for 24 hrs by annexin V-FITC and PI staining based flow cytometry analysis (reference value: 2.69 %); type: functional
# T1 sequence (P40763 whole entry, the tested form may be a part): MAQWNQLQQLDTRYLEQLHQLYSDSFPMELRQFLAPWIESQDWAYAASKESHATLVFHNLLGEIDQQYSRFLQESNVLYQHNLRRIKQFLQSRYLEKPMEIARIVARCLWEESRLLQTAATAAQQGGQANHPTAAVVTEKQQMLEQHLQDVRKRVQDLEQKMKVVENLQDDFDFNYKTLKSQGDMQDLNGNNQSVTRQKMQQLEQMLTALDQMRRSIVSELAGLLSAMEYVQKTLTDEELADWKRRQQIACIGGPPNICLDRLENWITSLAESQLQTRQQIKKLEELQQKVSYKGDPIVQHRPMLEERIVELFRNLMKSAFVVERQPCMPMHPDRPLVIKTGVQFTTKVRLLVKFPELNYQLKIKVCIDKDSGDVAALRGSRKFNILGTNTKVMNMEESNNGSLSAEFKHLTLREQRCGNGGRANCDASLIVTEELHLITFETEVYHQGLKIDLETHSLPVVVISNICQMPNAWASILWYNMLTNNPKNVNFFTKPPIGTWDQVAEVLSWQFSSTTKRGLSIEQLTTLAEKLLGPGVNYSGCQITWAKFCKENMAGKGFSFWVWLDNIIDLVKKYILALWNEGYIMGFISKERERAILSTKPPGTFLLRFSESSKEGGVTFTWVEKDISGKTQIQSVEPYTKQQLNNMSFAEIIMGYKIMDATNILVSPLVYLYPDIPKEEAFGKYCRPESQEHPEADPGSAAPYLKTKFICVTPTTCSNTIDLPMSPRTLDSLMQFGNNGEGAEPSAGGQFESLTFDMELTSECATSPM
compound,measurement,setting,value
COc1ccc(NC2=CC(=O)c3cc(C(C)=O)oc3C2=O)cc1,Activity,MDA-MB-231 [1],Dose-dependent effect
same,Activity,MDA-MB-231 [2],0.41%
same,Activity,[3],Non-Toxic
same,Activity,MDA-MB-231 [4],46.21%
same,IC50,[5],5.18 µM
same,inhibition,[5]; time 1.5 hrs,Dose-dependent effect
same,IC50,MDA-MB-231 [6],0.67 µM
same,Activity,MDA-MB-231 [7],49.42%
same,Activity,MDA-MB-231 [8],13.3%
same,Activity,MDA-MB-231 [9],5.21%
same,viability at 1 µM,MDA-MB-231 [10],87.9%
same,Activity,MDA-MB-231 [11],inactive
same,Activity,MDA-MB-231 [12],35.39%
same,inhibition,[13],Dose-dependent effect
same,Activity,MDA-MB-231 [14],6.51%
same,inhibition,[15],Dose-dependent effect
same,Activity,MDA-MB-231 [16],45.19%
same,Activity,MDA-MB-231 [17],inactive
same,viability at 4 µM,MDA-MB-231 [18],67%
same,Activity,MDA-MB-231 [19],7.52%
same,Activity,MDA-MB-231 [20],22.03%
same,viability at 2 µM,MDA-MB-231 [21],82.2%
same,IC50,HepG2,1.24 µM
same,Activity,MDA-MB-231 [22],Dose-dependent effect
same,IC50,MDA-MB-468,0.77 µM
same,Activity,MDA-MB-231 [23],10.25%
